Experimental data reported in publication PMC11044220 (ACS Omega, 2024).

Legend:
HepG2 cells [1] = experiment: Cell cycle analysis by flow cytometry; assay type: cell-based, human; settings: for percentage of cells at the G1 phase: IC50 concentration (4.23 μM), control 50.7%
Procedure, shortened: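 HepG2 cells were treated for 48 h with 4.23 μM test compound, alongside untreated controls. DNA content was analysed by FACS to give the percentage of cells in G1, S and G2/M. The pre-G1 fraction was scored as the apoptotic (DNA-fragmented) population. Fold changes were expressed relative to the untreated control.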

EGFR-TK = EGFR-TK (Homo sapiens, UniProt P00533); experiment: EGFR-TK enzyme assay; assay type: biochemical
Sequence of EGFR-TK (P00533 25-1210): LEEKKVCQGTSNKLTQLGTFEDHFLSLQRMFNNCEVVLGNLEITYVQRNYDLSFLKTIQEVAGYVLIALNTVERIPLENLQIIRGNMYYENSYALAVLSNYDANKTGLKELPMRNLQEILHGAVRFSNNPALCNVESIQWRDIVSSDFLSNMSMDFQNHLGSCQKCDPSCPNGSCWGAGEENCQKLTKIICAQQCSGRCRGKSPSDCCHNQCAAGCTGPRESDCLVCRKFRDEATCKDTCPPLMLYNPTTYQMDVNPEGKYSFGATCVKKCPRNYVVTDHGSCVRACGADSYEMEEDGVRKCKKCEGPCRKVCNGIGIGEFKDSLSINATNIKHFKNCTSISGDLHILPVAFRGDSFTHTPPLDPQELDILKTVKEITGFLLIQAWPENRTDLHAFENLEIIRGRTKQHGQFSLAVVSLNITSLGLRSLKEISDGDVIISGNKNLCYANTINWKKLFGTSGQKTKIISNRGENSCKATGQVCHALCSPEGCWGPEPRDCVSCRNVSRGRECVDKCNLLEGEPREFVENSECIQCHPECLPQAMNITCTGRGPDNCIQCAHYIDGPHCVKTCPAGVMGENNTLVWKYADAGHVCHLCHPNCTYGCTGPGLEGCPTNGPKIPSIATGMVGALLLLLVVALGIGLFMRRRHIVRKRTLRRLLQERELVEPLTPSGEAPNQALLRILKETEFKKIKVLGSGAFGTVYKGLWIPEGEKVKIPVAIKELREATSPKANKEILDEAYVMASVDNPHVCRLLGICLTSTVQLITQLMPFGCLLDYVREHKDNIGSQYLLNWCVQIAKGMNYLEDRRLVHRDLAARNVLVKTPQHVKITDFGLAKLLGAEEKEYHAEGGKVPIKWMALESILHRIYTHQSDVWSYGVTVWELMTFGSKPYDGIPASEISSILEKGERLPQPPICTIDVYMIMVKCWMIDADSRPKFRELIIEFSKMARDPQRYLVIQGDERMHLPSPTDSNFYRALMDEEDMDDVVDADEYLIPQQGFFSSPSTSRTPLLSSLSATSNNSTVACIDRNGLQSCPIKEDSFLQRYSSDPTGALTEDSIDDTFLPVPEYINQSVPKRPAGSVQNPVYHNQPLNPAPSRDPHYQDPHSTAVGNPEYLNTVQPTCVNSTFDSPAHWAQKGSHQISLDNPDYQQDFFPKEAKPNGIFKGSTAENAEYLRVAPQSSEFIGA

HepG2 cells [2] = experiment: Annexin V-FITC/PI dual staining apoptosis assay; assay type: cell-based, human
HepG2 cells [3] = experiment: Mitochondrial membrane potential; assay type: cell-based, human; settings: HepG2, 48 h, 4.23 μM (IC50 concentration)
Procedure, shortened: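 Whole HepG2 cells were incubated with 4.23 μM test compound for 48 h, then labelled with a green fluorescent mitochondrial dye. The percentage of cells with depolarised mitochondrial membranes was measured and expressed as fold relative to untreated HepG2 cells.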

p53 = experiment: qRT-PCR for apoptotic markers: p53; assay type: cell-based
Bax = experiment: qRT-PCR for apoptotic markers: Bax; assay type: cell-based
Bcl2 = experiment: qRT-PCR for apoptotic markers: Bcl2; assay type: cell-based
[4] = test system: HepG2 liver cancer cell line; settings: read-out: IC50 (μM) HepG2, MTT assay, mean of three independent replicates ± SE

| Structure (SMILES) | percentage of cells at the G1 phase (HepG2 cells [1]; HepG2, 48 h) | IC50 (EGFR-TK) | cells at the pre-G1 phase (HepG2 cells [1]; HepG2, 48 h, IC50 concentration, control 2.5%) | cell cycle arrest at the G1 phase, fold compared to untreated HepG2 control (HepG2 cells [1]; HepG2, IC50 concentration) | total apoptotic cells (early and late apoptosis and necrosis) (HepG2 cells [2]; HepG2, 48 h, IC50 concentration (4.23 μM), control 2.5%) | ratio of both early and late apoptosis (HepG2 cells [2]; HepG2, IC50 concentration, control 0.7%) | decrease of MMP level, fold compared with untreated control HepG2 (HepG2 cells [3]) | p53 level, fold change compared with no treatment control (p53) | Bax level, fold change compared with no treatment control (Bax) | Bcl2 level, fold change (Bcl2) | IC50 [4] |
| --- | --- | --- | --- | --- | --- | --- | --- | --- | --- | --- | --- |
| O=C(NN=C(c1ccccc1)c1ccccc1)/C(=C/c1ccc(F)cc1)NC(=O)c1ccccc1 [compound 5, (Z)-N-(3-(2-(Diphenylmethylene)hydrazinyl)-1-(4-fluorophenyl)-3-oxoprop-1-en-2-yl)benzamide] | 64.2% | – | – | – | – | – | – | – | – | – | – |
| O=C1/C(=C/c2ccc(F)cc2)N=C(c2ccccc2)N1c1ccc(S(=O)(=O)Nc2ncccn2)cc1 [compound 6, (Z)-4-(4-(4-Fluorobenzylidene)-5-oxo-2-phenyl-4,5-dihydro-1H-imidazol-1-yl)-N-(pyrimidin-2-yl)benzenesulfonamide] | 64.2% | 0.13 µM | 55.5% | 1.28 fold | 55.5% | 44.8% | 2.84 fold | 4.7 fold | 3.7 fold | 0.38 fold | – |
| O=C1NN(c2ccccc2)C(c2ccccc2)=N/C1=C\c1ccc(F)cc1 [compound 7, (Z)-5-(4-Fluorobenzylidene)-2,3-diphenyl-1,2-dihydro-1,2,4-triazin-6(5H)-one] | – | – | – | – | – | – | – | – | – | – | 5.89 ± 0.19 µM |
